{"source": "ChEMBL document CHEMBL3244172", "about": "“Easily hydrolyzable, water-soluble derivatives of (+/-)-alpha-5-[1-(indol-3-yl)ethyl]-2-methylamino-delta2-thiazoline-4-one, a novel antiviral compound” (J Med Chem, 1979)", "key": {"[1]": {"experiment": "Stability in unbuffered aqueous solutions at pH >6 assessed as compound hydrolysis", "format": "physicochemical", "conditions": "unbuffered aqueous solution"}, "Influenza A virus [2]": {"system": "Influenza A virus", "experiment": "(§1) Antiviral activity against Influenza A virus Port Chalmers/1/73 (H3N2) infected in ferret assessed as reduction in viral excretion by measuring hemagglutination units per ml at 16 mg/kg administered intranasally 7 times on day 0 and 9 times on day 1 to day 3 measured on day 4 relative to untreated control", "format": "functional", "how_it_was_run": "(§2)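 Ferrets (700–1500 g, groups of three, untreated control group) were infected intranasally on day 0. Unanaesthetized animals received 0.2 mL of a 50 mg/mL solution in distilled water intranasally, from 2 h post-infection, hourly: 7 doses on day 0 and 9 daily on days +1 to +3. Nasal washings were titrated for hemagglutination with 0.5% washed chicken erythrocytes (HAU/mL) on days +2 to +4.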"}, "Mustela putorius furo [3]": {"system": "Mustela putorius furo", "experiment": "Toxicity in ferret infected with Influenza A virus Port Chalmers/1/73 (H3N2) assessed as change in body weight at 13 mg/kg administered intranasally 7 times on day 0 and 9 times on day 1 to day 3 measured after 7 days relative to untreated control", "format": "organism-based", "parameters": "dose 13 mg/kg", "conditions": "in vivo, inhaled_or_intranasal, 168 h", "how_it_was_run": "(§3)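 Infected ferrets (700–1500 g, groups of three, untreated controls) were dosed intranasally each hour with 0.2 mL of a 50 mg/mL solution in distilled water: 7 doses on day 0 and 9 on days +1 to +3. Body weight was recorded throughout and expressed as % change.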"}, "Influenza A virus [4]": {"system": "Influenza A virus", "experiment": "as §1, with “day 2” for “day 3”, “day 2” for “day 4”", "format": "functional", "how_it_was_run": "as §2"}, "Influenza A virus [5]": {"system": "Influenza A virus", "experiment": "Antiviral activity against Influenza A virus Port Chalmers/1/73 (H3N2) infected in ferret assessed as reduction in rectal temperature at 8 to 16 mg/kg administered intranasally 7 times on day 0 and 9 times on day 1 to day 3 relative to untreated control", "format": "functional", "conditions": "dose mg/kg 8-16", "how_it_was_run": "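Infected ferrets (700–1500 g, groups of three, untreated controls) received hourly intranasal 0.2 mL of a 50 mg/mL aqueous solution: 7 doses on day 0 and 9 on days +1 to +3. Rectal temperature was recorded and readings >39.5 °C and >40.0 °C were counted on days +1 to +4.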"}, "Influenza A virus [6]": {"system": "Influenza A virus", "experiment": "as §1, with “3” for “4”", "format": "functional", "how_it_was_run": "as §2"}, "[7]": {"experiment": "Stability in unbuffered aqueous solutions at pH >6 assessed as compound decarboxylation", "format": "physicochemical"}, "Mustela putorius furo [8]": {"system": "Mustela putorius furo", "experiment": "Toxicity in ferret infected with Influenza A virus Port Chalmers/1/73 (H3N2) assessed as change in body weight at 8 mg/kg administered intranasally 7 times on day 0 and 9 times on day 1 to day 3 measured after 7 days relative to untreated control", "format": "organism-based", "parameters": "dose 8 mg/kg", "conditions": "in vivo, inhaled_or_intranasal, 168 h", "how_it_was_run": "as §3"}, "Influenza A virus [9]": {"system": "Influenza A virus", "experiment": "as §1, with “at 13” for “at 16”, “day 2” for “day 3”, “day 2” for “day 4”", "format": "functional", "how_it_was_run": "as §2"}, "Influenza A virus [10]": {"system": "Influenza A virus", "experiment": "as §1, with “13” for “16”", "format": "functional", "how_it_was_run": "as §2"}, "Influenza A virus [11]": {"system": "Influenza A virus", "experiment": "as §1, with “8” for “16”", "format": "functional", "how_it_was_run": "as §2"}, "Influenza A virus [12]": {"system": "Influenza A virus", "experiment": "as §1, with “13” for “16”, “3” for “4”", "format": "functional", "how_it_was_run": "as §2"}, "[13]": {"experiment": "Solubility in water", "format": "physicochemical", "conditions": "buffer"}, "Mustela putorius furo [14]": {"system": "Mustela putorius furo", "experiment": "Toxicity in ferret infected with Influenza A virus Port Chalmers/1/73 (H3N2) assessed as change in body weight at 16 mg/kg administered intranasally 7 times on day 0 and 9 times on day 1 to day 3 measured after 7 days relative to untreated control", "format": "organism-based", "parameters": "dose 16 mg/kg", "conditions": "in vivo, inhaled_or_intranasal, 168 h", "how_it_was_run": "as §3"}, "Influenza A virus [15]": {"system": "Influenza A virus", "experiment": "as §1, with “at 8” for “at 16”, “day 2” for “day 3”, “day 2” for “day 4”", "format": "functional", "how_it_was_run": "as §2"}}, "data": [{"smiles": "CNC1=NC(=O)C(C(C)c2cn(C(=O)OCC(C)(C)N(C)C)c3ccccc23)S1.Cl", "note": "(racemic)", "values": [{"measurement": "Stability", "setting": "[1]", "value": "Unstable"}, {"measurement": "Activity", "setting": "Influenza A virus [2]", "value": "<4", "unit": "HAU/ml"}, {"measurement": "Activity", "setting": "Mustela putorius furo [3]", "value": -3.3, "unit": "%"}, {"measurement": "Activity", "setting": "Influenza A virus [4]", "value": "<4", "unit": "HAU/ml"}, {"measurement": "T", "setting": "Influenza A virus [5]", "value": ">40", "unit": "°C"}, {"measurement": "Activity", "setting": "Influenza A virus [6]", "value": "<4", "unit": "HAU/ml"}, {"measurement": "Stability", "setting": "[7]", "value": "Unstable"}, {"measurement": "Activity", "setting": "Mustela putorius furo [8]", "value": -0.4, "unit": "%"}, {"measurement": "Activity", "setting": "Influenza A virus [9]", "value": "<4", "unit": "HAU/ml"}, {"measurement": "Activity", "setting": "Influenza A virus [10]", "value": "<4", "unit": "HAU/ml"}, {"measurement": "Activity", "setting": "Influenza A virus [11]", "value": "<4", "unit": "HAU/ml"}, {"measurement": "Activity", "setting": "Influenza A virus [12]", "value": "<4", "unit": "HAU/ml"}, {"measurement": "solubility", "setting": "[13]", "value": "soluble"}, {"measurement": "Activity", "setting": "Mustela putorius furo [14]", "value": -3.2, "unit": "%"}, {"measurement": "Activity", "setting": "Influenza A virus [15]", "value": "<4", "unit": "HAU/ml"}]}]}
